Converted amounts (≈) assume the structure as drawn.
What was measured:
[1] = tested on: Staphylococcus aureus; assay: In vitro antimicrobial activity against aerobic bacteria Staphylococcus aureus V135; assay type: functional
[2] = tested on: Rattus norvegicus; assay: Peripheral plasma levels in rats after oral administration of 100 mg/kg dose for 0.25 hr; assay type: functional, organism-based; parameters: dose 100 mg/kg
Procedure, shortened: (§1)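 Rats received 100 mg/kg orally and were sampled for peripheral plasma. Concentrations were measured by Micrococcus luteus agar-diffusion microbiological assay in Antibiotic Medium 1, with zone sizes converted using the standard curve for the appropriate compound. Each value is the average of three rats per time point.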

[3] = tested on: Streptococcus; assay: In vitro antimicrobial activity against aerobic bacteria Streptococcus D 9960; assay type: functional
[4] = tested on: Eikenella corrodens; assay: In vitro antimicrobial activity against anaerobic bacteria bacteroides corrodens 1874; assay type: functional
[5] = tested on: Rattus norvegicus; assay: Peripheral plasma levels in rats after oral administration of 100 mg/kg dose for 1 hr; assay type: functional, organism-based; parameters: dose 100 mg/kg; procedure, shortened: as §1
[6] = tested on: Staphylococcus aureus; assay: In vitro antimicrobial activity against aerobic bacteria Staphylococcus aureus X400; assay type: functional
[7] = tested on: Mus musculus; assay: Peripheral plasma levels in mice after oral administration of 50 mg/kg dose for 0.5 hr; assay type: functional, organism-based; parameters: dose 50 mg/kg
Procedure, shortened: (§2)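 Mice were given the compound orally and sampled for peripheral plasma at each time point. Plasma was assayed microbiologically against Micrococcus luteus seeded in Antibiotic Medium 1. Inhibition zone sizes were read, and concentrations were calculated from each compound's own standard curve. Each value is the mean of five mice per time point.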

[8] = tested on: Staphylococcus aureus; assay: In vivo effective dose against experimental infections in mice Staphylococcus aureus X1 when administered sc; assay type: functional
[9] = In vitro antimicrobial activity against anaerobic bacteria peptostreptococcus intermedius 1264; assay type: functional
[10] = tested on: Streptococcus pneumoniae; assay: In vitro antimicrobial activity against aerobic bacteria Streptococcus pneumoniae B1-438; assay type: functional, streptococcus pneum
[11] = tested on: Staphylococcus epidermidis; assay: In vitro antimicrobial activity against aerobic bacteria Streptococcus epi 270; assay type: functional
[12] = tested on: Rattus norvegicus; assay: Peripheral plasma levels in rats after oral administration of 100 mg/kg dose for 0.5 hr; assay type: functional, organism-based; parameters: dose 100 mg/kg; procedure, shortened: as §1
[13] = tested on: Staphylococcus epidermidis; assay: In vitro antimicrobial activity against aerobic bacteria Streptococcus epi 222; assay type: functional
[14] = tested on: Mus musculus; assay: Peripheral plasma levels in mice after oral administration of 100 mg/kg dose for 1 hr; assay type: functional, organism-based; parameters: dose 100 mg/kg; procedure, shortened: as §2
[15] = tested on: Streptococcus pyogenes; assay: In vivo effective dose against experimental infections in rodent caused by Streptococcus pyogenes C203 when administered sc; assay type: functional
[16] = tested on: Collinsella aerofaciens; assay: In vitro antimicrobial activity against anaerobic bacteria eubacterium aerofaciens 1235; assay type: functional
[17] = tested on: Mus musculus; assay: Peripheral plasma levels in mice after oral administration of 50 mg/kg dose for 4 hr; assay type: functional, organism-based; parameters: dose 50 mg/kg; procedure, shortened: as §2
[18] = tested on: Mus musculus; assay: Peripheral plasma levels in mice after oral administration of 100 mg/kg dose for 2 hr; assay type: functional, organism-based; parameters: dose 100 mg/kg; procedure, shortened: as §2
[19] = tested on: Mus musculus; assay: Peripheral plasma levels in mice after oral administration of 50 mg/kg dose for 0.25 hr; assay type: functional, organism-based; parameters: dose 50 mg/kg; procedure, shortened: as §2
[20] = tested on: Haemophilus parainfluenzae; assay: In vitro antimicrobial activity against aerobic bacteria Haemophilus parainfluenzae 9796; assay type: functional
[21] = tested on: Clostridium septicum; assay: In vitro antimicrobial activity against anaerobic bacteria clostridium septicum 1128; assay type: functional
[22] = tested on: Bacteroides thetaiotaomicron; assay: In vitro antimicrobial activity against anaerobic bacteria bacteroides thetaiotaomicron 1438; assay type: functional
[23] = tested on: Rattus norvegicus; assay: Peripheral plasma levels in rats after oral administration of 100 mg/kg dose for 4 hr; assay type: functional, organism-based; parameters: dose 100 mg/kg; procedure, shortened: as §1
[24] = tested on: Streptococcus pneumoniae; assay: In vitro antimicrobial activity against Streptococcus pneumoniae; assay type: functional
[25] = tested on: Streptococcus; assay: In vitro antimicrobial activity against aerobic bacteria Streptococcus D 8043; assay type: functional
[26] = tested on: Staphylococcus aureus; assay: In vitro antimicrobial activity against Staphylococcus aureus X1; assay type: functional
[27] = tested on: Streptococcus pyogenes; assay: In vitro antimicrobial activity against Streptococcus pyogenes C203; assay type: functional
[28] = tested on: Staphylococcus aureus; assay: In vitro antimicrobial activity against aerobic bacteria Staphylococcus aureus 513E; assay type: functional
[29] = tested on: Streptococcus pyogenes; assay: In vivo effective dose against experimental infections in rodent caused by Streptococcus pyogenes C203 when administered orally; assay type: functional; conditions: po
[30] = tested on: Fusobacterium necrophorum; assay: In vitro antimicrobial activity against anaerobic bacteria usobacterium necrophorum 6054A; assay type: functional
[31] = tested on: Peptostreptococcus anaerobius; assay: In vitro antimicrobial activity against anaerobic bacteria eubacterium peptostreptococcus anaerobius 1428,; assay type: functional
[32] = tested on: Prevotella melaninogenica; assay: In vitro antimicrobial activity against anaerobic bacteria bacteroides melaninogenicus 1856,; assay type: functional
[33] = tested on: Mus musculus; assay: Peripheral plasma levels in mice after oral administration of 50 mg/kg dose for 1 hr; assay type: functional, organism-based; parameters: dose 50 mg/kg; procedure, shortened: as §2
[34] = tested on: Rattus norvegicus; assay: Peripheral plasma levels in rats after oral administration of 100 mg/kg dose for 2 hr; assay type: functional, organism-based; parameters: dose 100 mg/kg; procedure, shortened: as §1
[35] = tested on: Enterococcus faecium; assay: In vitro antimicrobial activity against Streptococcus faecium X66; assay type: functional, streptococcus fae-cium
[36] = tested on: Staphylococcus aureus; assay: In vitro antimicrobial activity against aerobic bacteria Staphylococcus aureus V41; assay type: functional
[37] = tested on: Haemophilus influenzae; assay: In vitro antimicrobial activity against Haemophilus influenzae.; assay type: functional
[38] = tested on: Bacteroides fragilis; assay: In vitro antimicrobial activity against anaerobic bacteria bacteroides fragilis 1877; assay type: functional
[39] = tested on: Haemophilus influenzae; assay: In vitro antimicrobial activity against aerobic bacteria Haemophilus influenzae MX366,; assay type: functional
[40] = tested on: Mus musculus; assay: Peripheral plasma levels in mice after oral administration of 50 mg/kg dose for 2 hr; assay type: functional, organism-based; parameters: dose 50 mg/kg; procedure, shortened: as §2
[41] = tested on: Clostridium perfringens; assay: In vitro antimicrobial activity against anaerobic bacteria clostridium perfringens 81,; assay type: functional
[42] = tested on: Clostridioides difficile; assay: In vitro antimicrobial activity against anaerobic bacteria Clostridium difficile 2994; assay type: functional
[43] = tested on: Anaerococcus prevotii; assay: In vitro antimicrobial activity against anaerobic bacteria peptococcus prevoti 1281; assay type: functional
[44] = tested on: Phocaeicola vulgatus; assay: In vitro antimicrobial activity against anaerobic bacteria bacteroides vulgatus 1211; assay type: functional
[45] = tested on: Staphylococcus aureus; assay: In vivo effective dose against experimental infections in mice Staphylococcus aureus X1 when administered orally; assay type: functional; conditions: po
[46] = tested on: Streptococcus pneumoniae; assay: In vivo effective dose against experimental infections in mice Strep. pneumoniae park when administered orally; assay type: functional; conditions: po
[47] = tested on: Mus musculus; assay: Peripheral plasma levels in mice after oral administration of 100 mg/kg dose for 0.25 hr; assay type: functional, organism-based; parameters: dose 100 mg/kg; procedure, shortened: as §2
[48] = tested on: Streptococcus pneumoniae; assay: In vivo effective dose against experimental infections in mice Strep. pneumoniae park when administered sc; assay type: functional
[49] = tested on: Streptococcus; assay: In vitro antimicrobial activity against aerobic bacteria Streptococcus D 2041; assay type: functional
[50] = tested on: Haemophilus influenzae; assay: In vitro antimicrobial activity against aerobic bacteria Haemophilus influenzae 76; assay type: functional
[51] = tested on: Staphylococcus epidermidis; assay: In vitro antimicrobial activity against Staphylococcus epidermidis EPI1; assay type: functional
[52] = tested on: Streptococcus; assay: In vitro antimicrobial activity against aerobic bacteria Streptococcus B 5; assay type: functional
[53] = tested on: Bacteroides fragilis; assay: In vitro antimicrobial activity against anaerobic bacteria bacteroides fragilis 1936B,; assay type: functional
[54] = tested on: Bacteroides fragilis; assay: In vitro antimicrobial activity against anaerobic bacteria bacteroides fragilis 111; assay type: functional
[55] = tested on: Chlamydia trachomatis; assay: In vitro antimicrobial activity against chlamydia trachomatis.; assay type: functional
[56] = tested on: Mus musculus; assay: Peripheral plasma levels in mice after oral administration of 100 mg/kg dose for 4 hr; assay type: functional, organism-based; parameters: dose 100 mg/kg; procedure, shortened: as §2
[57] = tested on: Mus musculus; assay: Peripheral plasma levels in mice after oral administration of 100 mg/kg dose for 0.5 hr; assay type: functional, organism-based; parameters: dose 100 mg/kg; procedure, shortened: as §2
[58] = tested on: Fusobacterium; assay: In vitro antimicrobial activity against anaerobic bacteria fusobacterium symbiosum 1470; assay type: functional
[59] = tested on: Haemophilus influenzae; assay: In vitro antimicrobial activity against aerobic bacteria Haemophilus influenzae 465; assay type: functional
[60] = tested on: Peptoniphilus asaccharolyticus; assay: In vitro antimicrobial activity against anaerobic bacteria peptococcus asaccharolyticus 1302; assay type: functional
[61] = tested on: Staphylococcus aureus; assay: In vitro antimicrobial activity against aerobic bacteria Staphylococcus aureus V140,; assay type: functional
[62] = tested on: Prevotella melaninogenica; assay: In vitro antimicrobial activity against anaerobic bacteria bacteroides melaninogenicus 2736; assay type: functional
[63] = tested on: Cutibacterium acnes; assay: In vitro antimicrobial activity against anaerobic bacteria propionibacterium acnes 79; assay type: functional
[64] = tested on: Streptococcus; assay: In vitro antimicrobial activity against aerobic bacteria Streptococcus B 14; assay type: functional

## CC[C@H]1OC(=O)C[C@@H](O)[C@H](C)[C@@H](O[C@@H]2O[C@H](C)[C@@H](O)[C@H](N(C)C)[C@H]2O)[C@@H](CCCl)C[C@@H](C)C(=O)/C=C/C(C)=C/[C@@H]1CO[C@@H]1O[C@H](C)[C@@H](O)[C@@H](OC)[C@H]1OC
[1]
  MIC: 0.25 µg/mL (≈ 0.315 µM)
[2]
  Concentration: 5.4 µg/mL
[3]
  MIC: 8 µg/mL (≈ 10.1 µM)
[4]
  MIC: 2 µg/mL (≈ 2.52 µM)
[5]
  Concentration: 9.4 µg/mL
[6]
  MIC: 0.12 µg/mL (≈ 0.151 µM)
[7]
  Concentration: 0.4 µg/mL
[8]
  ED50: 1.8 mg/kg
[9]
  MIC: 2 µg/mL (≈ 2.52 µM)
[10]
  MIC: > 128 µg/mL
[11]
  MIC: > 128 µg/mL
[12]
  Concentration: 8.8 µg/mL
[13]
  MIC: 0.6 µg/mL (≈ 0.757 µM)
[14]
  Concentration: 2.8 µg/mL
[15]
  ED50: 0.7 mg/kg
[16]
  MIC: 4 µg/mL (≈ 5.05 µM)
[17]
  Concentration: < 0.1 µg/mL
[18]
  Concentration: 1.5 µg/mL
[19]
  Concentration: 0.3 µg/mL
[20]
  MIC: 32 µg/mL (≈ 40.4 µM)
[21]
  MIC: < 0.5 µg/mL
[22]
  MIC: 2 µg/mL (≈ 2.52 µM)
[23]
  Concentration: 7.7 µg/mL
[24]
  MIC: 1 µg/mL (≈ 1.26 µM)
[25]
  MIC: 4 µg/mL (≈ 5.05 µM)
[26]
  MIC: 0.25 µg/mL (≈ 0.315 µM)
[27]
  MIC: 0.25 µg/mL (≈ 0.315 µM)
[28]
  MIC: 0.12 µg/mL (≈ 0.151 µM)
[29]
  ED50: 5 mg/kg
[30]
  MIC: 8 µg/mL (≈ 10.1 µM)
[31]
  MIC: < 0.5 µg/mL
[32]
  MIC: 1 µg/mL (≈ 1.26 µM)
[33]
  Concentration: 0.3 µg/mL
[34]
  Concentration: 12.7 µg/mL
[35]
  MIC: 8 µg/mL (≈ 10.1 µM)
[36]
  MIC: 0.12 µg/mL (≈ 0.151 µM)
[37]
  MIC: 16 µg/mL (≈ 20.2 µM)
[38]
  MIC: 2 µg/mL (≈ 2.52 µM)
[39]
  MIC: 16 µg/mL (≈ 20.2 µM)
[40]
  Concentration: 0.4 µg/mL
[41]
  MIC: < 0.5 µg/mL
[42]
  MIC: < 0.5 µg/mL
[43]
  MIC: 1 µg/mL (≈ 1.26 µM)
[44]
  MIC: 1 µg/mL (≈ 1.26 µM)
[45]
  ED50: 9 mg/kg
[46]
  ED50: > 50 mg/kg
[47]
  Concentration: 8.4 µg/mL
[48]
  ED50: > 20 mg/kg
[49]
  MIC: 16 µg/mL (≈ 20.2 µM)
[50]
  MIC: 16 µg/mL (≈ 20.2 µM)
[51]
  MIC: 0.12 µg/mL (≈ 0.151 µM)
[52]
  MIC: > 128 µg/mL
[53]
  MIC: 2 µg/mL (≈ 2.52 µM)
[54]
  MIC: 2 µg/mL (≈ 2.52 µM)
[55]
  MIC: 0.25 µg/mL (≈ 0.315 µM)
[56]
  Concentration: 0.3 µg/mL
[57]
  Concentration: 6.4 µg/mL
[58]
  MIC: 2 µg/mL (≈ 2.52 µM)
[59]
  MIC: 16 µg/mL (≈ 20.2 µM)
[60]
  MIC: 2 µg/mL (≈ 2.52 µM)
[61]
  MIC: 0.25 µg/mL (≈ 0.315 µM)
[62]
  MIC: 2 µg/mL (≈ 2.52 µM)
[63]
  MIC: 16 µg/mL (≈ 20.2 µM)
[64]
  MIC: 64 µg/mL (≈ 80.8 µM)
